In ChEMBL document CHEMBL1133719, “Synthesis and preliminary biological evaluations of CC-1065 analogues: effects of different linkers and terminal amides on biological activity” (J Med Chem, 2000):

Tests used:
PC-3 = experiment: Cytotoxicity against NCI tumor panel, PC-3 prostate cancer cell line; assay type: functional, cell-based; details: Homo sapiens
Procedure, shortened: (§1)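 Performed by NCI with the sulforhodamine B (SRB) method on its human tumour cell panel, using a 48-h drug incubation.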

SK-OV-3 = experiment: cytotoxicity against NCI tumor panel, SK-OV-3 ovarian cancer cell line; assay type: functional, cell-based; details: Homo sapiens; procedure, shortened: as §1
HT-29 = experiment: Cytotoxicity against NCI tumor panel, HT-29 colon cancer cell line; assay type: functional, cell-based; details: Homo sapiens; procedure, shortened: as §1
Mus musculus [1] = organism: Mus musculus; experiment: Mean body weight change
MDA-MB-435 = experiment: Cytotoxicity against NCI tumor panel, MDA-MB-435 breast cancer cell line; assay type: functional, cell-based; details: Homo sapiens; procedure, shortened: as §1
Mus musculus [2] = organism: Mus musculus; experiment: Hematological effects in female CDF1 mice at the dose of 50 ug, in red blood cells; assay type: functional
Procedure, shortened: (§2)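 Non-tumor-bearing female CDF1 mice, 10 per group. Drugs were dissolved in DMSO, diluted in 30% DMSO/0.5% glucose, and given as a single ip dose on day 1 (doses per kg). Blood was sampled on day 27 for WBC, platelet, RBC and MCHC counts. Values are medians of 10 mice.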

SR = experiment: Cytotoxicity against NCI tumor panel, SR leukemia cell line; assay type: functional, cell-based; details: Homo sapiens; procedure, shortened: as §1
UACC-62 = experiment: Cytotoxicity against NCI tumor panel, UACC-62 melanoma cancer cell line; assay type: functional, cell-based; details: Homo sapiens; procedure, shortened: as §1
Mus musculus [3] = organism: Mus musculus; experiment: Hematological effects in female CDF1 mice at the dose of 50ug, in white blood cells; assay type: functional; procedure, shortened: as §2
IGROV-1 = experiment: Cytotoxicity against NCI tumor panel, IGROV1 ovarian cancer cell line; assay type: functional, cell-based; details: Homo sapiens; procedure, shortened: as §1
T47D = experiment: cytotoxicity against NCI tumor panel, T-47D breast cancer cell line; assay type: functional, cell-based; details: Homo sapiens; procedure, shortened: as §1
CAKI-1 = experiment: Cytotoxicity against NCI tumor panel, CAKI-1 renal cancer cell line; assay type: functional, cell-based; details: Homo sapiens
Procedure, shortened: (§3)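 NCI cell-line panel screen run by the National Cancer Institute; sulforhodamine B (SRB) readout after 48-h drug incubation.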

Mus musculus [4] = organism: Mus musculus; experiment: Mean corpuscular haemoglobin concentration; assay type: functional
Procedure, shortened: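 Non-tumour-bearing female CDF1 mice, 10 per group. Drug was dissolved in DMSO, diluted in 30% DMSO/0.5% glucose, and given as a single ip dose on day 1. Blood was sampled on day 27 for WBC, platelet, RBC and MCHC measurements. Values are medians of 10 mice, with saline or vehicle controls.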

A549 = experiment: Cytotoxicity against NCI tumor panel, A-549/ATCC non small-cell lung cancer cell line; assay type: functional, cell-based; details: Homo sapiens; procedure, shortened: as §3
786-0 = experiment: Cytotoxicity against NCI tumor panel, 786-0 renal cancer cell line; assay type: functional, cell-based; details: Homo sapiens; procedure, shortened: as §3
NCI-H460 = experiment: Cytotoxicity against NCI tumor panel, NCI-H460 non small-cell lung cancer cell line; assay type: functional, cell-based; details: Homo sapiens; procedure, shortened: as §1
A498 = experiment: Cytotoxicity against NCI tumor panel, A-498 renal cancer cell line; assay type: functional, cell-based; details: Homo sapiens; procedure, shortened: as §3
HCC 2998 = experiment: Cytotoxicity against NCI tumor panel, HCC_2998 colon cancer cell line; assay type: functional, cell-based; details: Homo sapiens; procedure, shortened: as §3
U-251 = experiment: Cytotoxicity against NCI tumor panel, U251 CNS cancer cell line; assay type: functional, cell-based; details: Homo sapiens; procedure, shortened: as §1
HOP-62 = experiment: Cytotoxicity against NCI tumor panel, HOP-62 non small-cell lung cancer cell line; assay type: functional, cell-based; details: Homo sapiens; procedure, shortened: as §3
ACHN = experiment: Cytotoxicity against NCI tumor panel, ACHN renal cancer cell line; assay type: functional, cell-based; details: Homo sapiens; procedure, shortened: as §3
NCI/ADR-RES = experiment: Cytotoxicity against NCI tumor panel, NCI/ADR-RES breast cancer cell line; assay type: functional, cell-based; details: Homo sapiens; procedure, shortened: as §1
UO-31 = experiment: Cytotoxicity against NCI tumor panel, U031 renal cancer cell line; assay type: functional, cell-based; details: Homo sapiens; procedure, shortened: as §1
Mus musculus [5] = organism: Mus musculus; experiment: Antitumor activity in mice bearing B16BL6 melanoma; survivors for 90 days was reported
OVCAR-8 = experiment: Cytotoxicity against NCI tumor panel, OVCAR-8 ovarian cancer cell line; assay type: functional, cell-based; details: Homo sapiens; procedure, shortened: as §1
Mus musculus [6] = experiment: Haematological effects in mice dose administered intraperitoneally; assay type: functional; procedure, shortened: as §2
TK-10 = experiment: Cytotoxicity against NCI tumor panel, TK10 renal cancer cell line; assay type: functional, cell-based; details: Homo sapiens; procedure, shortened: as §1
OVCAR-3 = experiment: Cytotoxicity against NCI tumor panel, OVCAR-3 ovarian cancer cell line; assay type: functional, cell-based; details: Homo sapiens; procedure, shortened: as §1
Hs-578T = experiment: Cytotoxicity against NCI tumor panel, HS 578T breast cancer cell line; assay type: functional, cell-based; details: Homo sapiens; procedure, shortened: as §1
Mus musculus [7] = organism: Mus musculus; experiment: Hematological effects in female CDF1 mice at the dose of 50 ug, in platelet cells; assay type: functional; procedure, shortened: as §2
SK-MEL-2 = experiment: Cytotoxicity against NCI tumor panel,SK-MEL2 melanoma cancer cell line; assay type: functional, cell-based; details: Homo sapiens; procedure, shortened: as §1
CCRF-CEM = experiment: Cytotoxicity against NCI tumor panel, CCRF-CEM leukemia cell line; assay type: functional, cell-based; details: Homo sapiens; procedure, shortened: as §3
MCF7 = experiment: Cytotoxicity against NCI tumor panel, MCF-7 breast cancer cell line; assay type: functional, cell-based; details: Homo sapiens; procedure, shortened: as §1
LOX IMVI = experiment: Cytotoxicity against NCI tumor panel, […] melanoma cancer cell line; assay type: functional, cell-based; details: Homo sapiens; procedure, shortened: as §1
SF-268 = experiment: Cytotoxicity against NCI tumor panel, SF-268 CNS cancer cell line; assay type: functional, cell-based; details: Homo sapiens; procedure, shortened: as §1
BT-549 = experiment: Cytotoxicity against NCI tumor panel, BT-549 breast cancer cell line; assay type: functional, cell-based; details: Homo sapiens; procedure, shortened: as §3
NCI-H522 = experiment: Cytotoxicity against NCI tumor panel, NCI-H522 non small-cell lung cancer cell line; assay type: functional, cell-based; details: Homo sapiens; procedure, shortened: as §1
HOP-92 = experiment: Cytotoxicity against NCI tumor panel, HOP-92 non small-cell lung cancer cell line; assay type: functional, cell-based; details: Homo sapiens; procedure, shortened: as §3
RPMI-8226 = experiment: Cytotoxicity against NCI tumor panel, RPMI-8226 leukemia cell line; assay type: functional, cell-based; details: Homo sapiens; procedure, shortened: as §1
Mus musculus [8] = experiment: Antitumor activity in BDF1 male mice bearing L1210 Leukemia at a dose of 70 ug/kg; assay type: functional
Procedure, shortened: (§4)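 Male BDF1 mice, 4-6 weeks old, 6 per group, were given 10⁵ L1210 cells ip on day 0. Drug in DMF was diluted in 30% DMSO/0.5% glucose and given ip on days 1, 5 and 9. %ILS = (T/C − 1) × 100 on median survival of dying animals only; 30-day survivors noted separately. Group weight change was taken from day 0 to the lowest-weight day.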

NCI-H322M = experiment: Cytotoxicity against NCI tumor panel, NCI-H322M non small-cell lung cancer cell line; assay type: functional, cell-based; details: Homo sapiens; procedure, shortened: as §1
Mus musculus [9] = experiment: Antitumor activity in BDF1 male mice bearing L1210 Leukemia at a dose of 42 ug/kg; survivors for 30 days was reported; assay type: functional; procedure, shortened: as §4
SK-MEL-5 = experiment: Cytotoxicity against NCI tumor panel, SKMEL-5 melanoma cancer cell line; assay type: functional, cell-based; details: Homo sapiens; procedure, shortened: as §1
SK-MEL-28 = experiment: Cytotoxicity against NCI tumor panel, SK-MEL28 melanoma cancer cell line; assay type: functional, cell-based; details: Homo sapiens; procedure, shortened: as §1
SNB-75 = experiment: Cytotoxicity against NCI tumor panel, SNB-75 CNS cancer cell line; assay type: functional, cell-based; details: Homo sapiens; procedure, shortened: as §1
Mus musculus [10] = experiment: Antitumor activity was tested in mice and percent increase of life span at a dose of 50 ug/kg was reported; assay type: functional
Procedure, shortened: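 B16BL6 cells were cultured as monolayers, and 10⁶ cells were injected ip on day 0 into female BDF1 mice (4-6 weeks, 8 per group). Drug in dimethylacetamide was diluted in DMA/Cremophor/water (1:5:44) and 0.1 mL given ip on days 1, 5 and 9. %ILS came from median survival of dying animals; 90-day survivors were counted; mean weight change covered days 1-10.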

HCT-116 = experiment: Cytotoxicity against NCI tumor panel, HCT116 colon cancer cell line; assay type: functional, cell-based; details: Homo sapiens; procedure, shortened: as §3
SW-620 = experiment: Cytotoxicity against NCI tumor panel, SW_620 colon cancer cell line; assay type: functional, cell-based; details: Homo sapiens; procedure, shortened: as §1
KM12 = experiment: Cytotoxicity against NCI tumor panel, KM12 colon cancer cell line; assay type: functional, cell-based; details: Homo sapiens; procedure, shortened: as §1
SF-539 = experiment: Cytotoxicity against NCI tumor panel, SF-539 CNS cancer cell line; assay type: functional, cell-based; details: Homo sapiens; procedure, shortened: as §1

## CC(=O)Nc1ccc2[nH]c(C(=O)Nc3ccc4[nH]c(C(=O)N5CC(CCl)c6c5cc(O)c5ccccc65)cc4c3)cc2c1 (stereo not given)
PC-3
  IC50: 2.03 nM
SK-OV-3
  IC50: 4.33 nM
HT-29
  IC50: 1.34 nM
Mus musculus [1]
  Weight: 16%
MDA-MB-435
  IC50: 1.86 nM
Mus musculus [2]
  RBC: 8.72 10e6 ul-1
SR
  IC50: 0.562 nM
UACC-62
  IC50: 0.419 nM
Mus musculus [3]
  WBC: 13.1 10e3 ul-1
IGROV-1
  IC50: 1.01 nM
T47D
  IC50: 1.68 nM
CAKI-1
  IC50: 4.27 nM
Mus musculus [4]
  MCHC: 36.7 g/dL
A549
  IC50: 1.49 nM
786-0
  IC50: 1.66 nM
NCI-H460
  IC50: 1.48 nM
A498
  IC50: 3.95 nM
HCC 2998
  IC50: 4.03 nM
U-251
  IC50: 0.719 nM
HOP-62
  IC50: 1.25 nM
ACHN
  IC50: 1.28 nM
NCI/ADR-RES
  IC50: 8.56 nM
UO-31
  IC50: 4.05 nM
Mus musculus [5]
  No. of survivors: 0
OVCAR-8
  IC50: 1.6 nM
Mus musculus [6]
  Dose: 50 µg/kg
TK-10
  IC50: 3.13 nM
OVCAR-3
  IC50: 3.51 nM
Hs-578T
  IC50: 1.63 nM
Mus musculus [7]
  Platelet: 1.1 10e6 ul-1
SK-MEL-2
  IC50: 2.11 nM
CCRF-CEM
  IC50: 3.14 nM
MCF7
  IC50: 0.476 nM
LOX IMVI
  IC50: 0.577 nM
SF-268
  IC50: 0.212 nM
BT-549
  IC50: 3.29 nM
NCI-H522
  IC50: 0.238 nM
HOP-92
  IC50: 2.11 nM
RPMI-8226
  IC50: 8.98 nM
Mus musculus [8]
  No. of survivors: 1
NCI-H322M
  IC50: 2.13 nM
Mus musculus [9]
  No. of survivors: 0
SK-MEL-5
  IC50: 1.11 nM
SK-MEL-28
  IC50: 2.21 nM
SNB-75
  IC50: 0.513 nM
Mus musculus [10]
  ILS at 0.05 mg/kg: 59%
HCT-116
  IC50: 0.495 nM
SW-620
  IC50: 2.36 nM
KM12
  IC50: 1.78 nM
SF-539
  IC50: 1.24 nM
